Data set [1] can be described thus: Cytotoxicity against human SH-SY5Y cells assessed as LDH release after 48 hrs (reference value: 0%). Format: cell-based. A digest of the protocol:
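SH-SY5Y neuroblastoma cells were grown in serum for 5 days, then exposed to inhibitor (1–500 nM range). LDH activity in the medium was measured with a commercial kit. Values are % activity relative to untreated cells, which were set to 0%.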
On the technique in general: LDH in the medium is a marker of cell lysis.

Data set [2] addresses T1, Farnesyl pyrophosphate synthase (Homo sapiens, UniProt P14324).
T1 sequence (P14324 whole entry): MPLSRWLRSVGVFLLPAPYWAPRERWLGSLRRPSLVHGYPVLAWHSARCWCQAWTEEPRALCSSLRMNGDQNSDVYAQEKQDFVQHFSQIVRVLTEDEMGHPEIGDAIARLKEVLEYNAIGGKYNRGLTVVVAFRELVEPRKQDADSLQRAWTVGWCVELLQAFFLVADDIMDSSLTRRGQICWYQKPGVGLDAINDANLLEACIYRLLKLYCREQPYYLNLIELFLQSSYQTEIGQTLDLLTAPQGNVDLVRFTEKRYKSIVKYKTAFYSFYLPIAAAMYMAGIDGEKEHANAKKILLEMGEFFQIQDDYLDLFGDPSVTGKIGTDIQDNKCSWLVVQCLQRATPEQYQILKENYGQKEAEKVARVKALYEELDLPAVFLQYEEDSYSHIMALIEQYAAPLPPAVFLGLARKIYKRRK
The data set can be described thus: Allosteric inhibition of human recombinant FPPS using GPP and [3H]IPP as substrate incubated with enzyme for 10 mins prior to substrate addition by liquid scintillation counting analysis.

A short description of data set [3]: Dissociation constant, pKa of P(O)O-OH group of compound. In kind it is physicochemical.
Data set [4] concerns the target T2, Farnesyl pyrophosphate synthase (Homo sapiens) (UniProt P14324).
T2 sequence (whole entry): T1 sequence (P14324 whole entry)
In words: Allosteric inhibition of human recombinant FPPS using GPP and [3H]IPP as substrate at 20 uM incubated with enzyme for 10 mins prior to substrate addition by liquid scintillation counting analysis.

Data set [5] addresses T1, Farnesyl pyrophosphate synthase. In words: Binding affinity to human FPPS by […] in absence of Mg2+ ions. A digest of the protocol:
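ITC at 30 °C. One 1 μL ligand injection was followed by 18 injections of 2 μL. Heats of dilution from control titrations were subtracted.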
(In general: Isothermal titration calorimetry measures the heat released or taken up as one component is titrated into another.)

Experimental findings from ChEMBL document CHEMBL3297739 (J Med Chem, 2014) are described below.

Turning to `O=P(O)(O)C(O)(Cc1cccnc1)P(=O)(O)O` [RISEDRONIC ACID], the Activity in data set [1] stood at 60%.
`O.O=P(O)(O)C(O)(Cn1ccnc1)P(=O)(O)O` [ZOLEDRONIC ACID]: the Activity in data set [1] is on record as 60%.
As to `O=P(O)(O)C(Nc1cncc(-c2ccc(OC3CC3)cc2)c1)P(=O)(O)O`, in data set [1], the Activity is on record as 0%.
In the case of `Cc1ccc(-c2cc3c(CCP(=O)(O)O)ncnc3s2)cc1`, the IC50 (commonly the concentration at which inhibition is half-maximal) in data set [2] is 26 µM. Besides, in data set [3], the pKa (commonly the pH at which an ionisable group is half protonated) was determined as 7.7.
With `Cc1ccc(-c2cc3c(NC(c4ccccc4)P(=O)(O)O)ncnc3s2)cc1Cl` (centres undefined), in data set [2], the IC50 was determined as 1.2 µM. For the same compound, in data set [1], the Activity is reported as -7%.
For `Cc1ccc(-c2cc3c(NCC(=O)O)ncnc3s2)cc1`, the 50% inhibitory concentration (IC50) in data set [2] was more than 20 µM. Further, the inhibition (in general, the drop in the measured response relative to a control, in per cent) in data set [4] stood at 27%.
Turning to `O=C(O)Cn1c(C(=O)O)cc2ccc3ccccc3c21`, in data set [1], the Activity was determined as 3%.
With `O=P(O)(O)CCc1cccnc1`, the IC50 in data set [2] is more than 800 µM.
Regarding `O=P(O)(O)C(Cc1cccnc1)P(=O)(O)O`, the IC50 in data set [2] was found to be 0.033 µM.
For the compound `Cc1ccc(-c2cc3c(NCCP(=O)(O)O)ncnc3s2)cc1`, the IC50 in data set [2] was more than 20 µM. Besides, in data set [4], the inhibition turned out to be 40%.
As to `Cc1ccc(-c2cc3c(NCP(=O)(O)O)ncnc3s2)cc1Cl`, the half-maximal inhibitory concentration (IC50) in data set [2] is 3.3 µM.
Turning to `Cc1ccc(-c2cc3c(NC(P(=O)(O)O)P(=O)(O)O)ncnc3s2)cc1`, the Kd (usually the concentration at which binding is half-saturated) in data set [5] worked out at 56 µM.
Consider `O=P(O)(O)C(Nc1ncnc2sc(-c3ccc(OC4CC4)cc3)cc12)P(=O)(O)O`, for which the Activity in data set [1] is given as -1%.
`Cc1ccc(-c2cc3c(NCP(=O)(O)O)ncnc3s2)cc1` came in with a dissociation constant (Kd) in data set [5] of 9.2 µM. For the same compound, the pKa in data set [3] was found to be 6.8.
